Series [1] concerns the target T1, Lysophosphatidylserine lipase ABHD12 (Rattus norvegicus) (UniProt Q6AYT7).
T1 sequence (whole entry): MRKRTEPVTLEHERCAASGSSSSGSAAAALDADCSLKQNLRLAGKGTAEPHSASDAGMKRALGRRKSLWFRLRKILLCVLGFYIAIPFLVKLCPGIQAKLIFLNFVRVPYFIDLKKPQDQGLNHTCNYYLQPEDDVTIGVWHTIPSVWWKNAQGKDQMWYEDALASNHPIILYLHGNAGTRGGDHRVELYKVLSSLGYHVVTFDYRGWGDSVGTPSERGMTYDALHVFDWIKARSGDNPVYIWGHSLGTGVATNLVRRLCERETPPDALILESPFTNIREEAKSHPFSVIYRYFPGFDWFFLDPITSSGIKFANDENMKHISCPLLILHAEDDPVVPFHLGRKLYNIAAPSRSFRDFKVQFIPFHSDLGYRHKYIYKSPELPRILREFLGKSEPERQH
Description: Inhibition of ABHD12 in rat brain membranes up to 500 nM preincubated for 20 mins followed by fluorophosphonate-rhodamine addition measured after 30 mins by competitive affinity based proteomic profiling assay. It counts as cell membranes. To be noted: Membrane. In short, it runs like this: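 Rat brain membranes (1 mg/mL) preincubated with 1–1000 nM inhibitor or DMSO for 20 min at 37 °C. FP-rhodamine then added and incubated a further 30 min at 37 °C. Samples run on SDS-PAGE and serine hydrolase bands quantified by in-gel fluorescence.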

In series [2] the test system is Heart. Description: Cardiotoxicity in Langendorff-perfused Sprague-Dawley rat heart assessed as time duration of action potential at 0.1 uM by ECG analysis (reference value: 75.65 +/- 0.87 milliseconds). It counts as toxicity, tissue-based.
Series [3] has as its system Heart. As to the kind of experiment: Cardiotoxicity in Langendorff-perfused Sprague-Dawley rat heart assessed as intraventricular conduction time at 1 uM by ECG analysis (reference value: 14.26 +/- 0.71 milliseconds). It counts as toxicity, tissue-based, Cardiac ventricle.
In series [4] the test system is Heart. Description: Cardiotoxicity in Langendorff-perfused Sprague-Dawley rat heart assessed as time duration of action potential at 0.01 uM by ECG analysis (reference value: 75.65 +/- 0.87 milliseconds). It counts as toxicity, tissue-based.
Series [5] deals with Heart. As to the kind of experiment: Cardiotoxicity in Langendorff-perfused Sprague-Dawley rat heart assessed as heart rate at 0.01 uM by ECG analysis (reference value: 252.78 +/- 9.28 bpm). It counts as toxicity, tissue-based.
The test system of series [6] is Heart. Description: Cardiotoxicity in Langendorff-perfused Sprague-Dawley rat heart assessed as atrioventricular conduction time at 1 uM by ECG analysis (reference value: 45.62 +/- 4.49 milliseconds). It counts as toxicity, tissue-based.
For series [7], the system named is Mus musculus. As to the kind of experiment: Antinociceptive activity in ip dosed CD-1 mouse assessed as inhibition of formalin-induced pain response compound administered 10 mins before formalin injection measured during early phase. It counts as functional. To be noted: CD-1, ip, read-out: MED. In short, it runs like this:
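Male CD-1 mice, n = 6 per group, injected with formalin (1.25% in saline, 30 μL) into the dorsal hind paw. Inhibitor (0.1 or 0.3 mg/kg i.p. in 0.5% DMSO/saline) given 10 min before formalin. Where used, AM251 or AM630 (1 mg/kg i.p.) given 10 min before the inhibitor. Time spent lifting, licking, shaking or flinching the injected paw recorded every 5 min over 60 min.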

In series [8] the test system is Mus musculus. Description: In vivo inhibition of MAGL in CD-1 mouse assessed as 2-AG level in pawskin at 0.3 mg/kg, ip coadministered with formalin by LC-MS analysis (reference value: 10.8 +/- 1.5 pmol/g). It counts as functional.

Each structure is given as a SMILES string. Calls of active or inactive are those of the source. The calls are words filed in the database; no cut-off is given here.

`O=C1[C@H](c2ccc(F)cc2)[C@@H](c2ccc3c(c2)OCO3)N1C1CCN(C(=O)n2cncn2)CC1` (racemic) [listing 1 of 2 here]: the inhibition result in series [1] is “inactive”.
Turning to `O=C1[C@H](c2ccc(F)cc2)[C@@H](c2ccc3c(c2)OCO3)N1C1CCN(C(=O)n2cncn2)CC1` (racemic) [listing 2 of 2 here], the Time amounted to 75.36 ms in the series with Heart [2], 13.75 ms in the series on Heart [3], 76.17 ms in the series with Heart [4] and 46.67 ms with Heart [6]. Further, the Activity in the series with Heart [5] amounted to 254.18 bpm; with Mus musculus [8], 14.1 pmol/g. The minimal effective dose in the series with Mus musculus [7] worked out at 0.3 mg/kg.

The values above are taken from ChEMBL document CHEMBL3785023, “Development and Pharmacological Characterization of Selective Blockers of 2-Arachidonoyl Glycerol Degradation with Efficacy in Rodent Models of Multiple Sclerosis and Pain” (J Med Chem, 2016).
